Compound activity: PubChem BioAssay, several laboratories
Hits are enriched below; roughly 4.7% of the tested compounds scored in any of these assays.
697 NFkB inh – inhibitors of PMA/ionomycin-induced NF-kB reporter, 697 cells, primary screen, B-cell NF-kB inhibitor project, cell-based, luminescence, uHTS; hit rate 0.33% among 330,000; inhibition, % at 4 µM; 697 B-cell NF-kB luciferase reporter, 16 h; in the data active means inhibition above about 35%
Jurkat NFkB inh – inhibitors of induced NF-kB luciferase reporter, primary screen, TCR NF-kB activation inhibitor project, cell-based, luminescence, uHTS; inhibition, % at 4 µM; Jurkat, PMA/ionomycin-induced NF-kB luciferase reporter; AID 435003, 2010; hit rate 0.53% among 330,000; in the data active means inhibition above about 50%
aSyn 5UTR inh – MLPCN primary screen, SNCA 5' untranslated region; inhibition, % (tested at 7.5 µM); hit rate 0.82% among 300,000; alpha-synuclein 5'UTR reporter, inhibitor activity; in the data active means inhibition above about 60%;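 further: H4 neuroglioblastoma cells stably carrying SNCA 5'UTR luciferase fusion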
Mdm2 MdmX PPI – inhibitors of human Mdm2-MdmX association, primary screen, cell-based, luminescence, split luciferase, SaOS-2, uHTS; Protein Mdm4 (Homo sapiens) + E3 ubiquitin-protein ligase Mdm2 (Homo sapiens), …; SaOS-2 split-luciferase Mdm2/MdmX complementation; inhibition, % at 8 µM; hit rate 3% among 330,000; AID 485346, 2010;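 active means inhibition of at least 50% at 8 µM in the primary screen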
Target sequence (O15151 whole entry, looked up): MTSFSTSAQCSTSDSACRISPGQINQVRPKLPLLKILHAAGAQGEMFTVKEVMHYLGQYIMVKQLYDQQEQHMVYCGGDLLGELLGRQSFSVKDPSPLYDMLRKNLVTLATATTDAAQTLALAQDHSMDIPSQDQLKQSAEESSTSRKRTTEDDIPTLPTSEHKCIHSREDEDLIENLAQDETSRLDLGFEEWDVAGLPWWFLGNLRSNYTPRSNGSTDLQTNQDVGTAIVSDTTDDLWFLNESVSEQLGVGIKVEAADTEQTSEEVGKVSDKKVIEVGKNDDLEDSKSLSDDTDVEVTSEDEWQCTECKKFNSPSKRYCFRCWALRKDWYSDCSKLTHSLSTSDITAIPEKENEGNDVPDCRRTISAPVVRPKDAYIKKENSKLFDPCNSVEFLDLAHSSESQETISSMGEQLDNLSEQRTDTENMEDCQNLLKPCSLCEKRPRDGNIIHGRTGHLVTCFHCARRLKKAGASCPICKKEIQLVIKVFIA
Target sequence (Q00987 whole entry, looked up): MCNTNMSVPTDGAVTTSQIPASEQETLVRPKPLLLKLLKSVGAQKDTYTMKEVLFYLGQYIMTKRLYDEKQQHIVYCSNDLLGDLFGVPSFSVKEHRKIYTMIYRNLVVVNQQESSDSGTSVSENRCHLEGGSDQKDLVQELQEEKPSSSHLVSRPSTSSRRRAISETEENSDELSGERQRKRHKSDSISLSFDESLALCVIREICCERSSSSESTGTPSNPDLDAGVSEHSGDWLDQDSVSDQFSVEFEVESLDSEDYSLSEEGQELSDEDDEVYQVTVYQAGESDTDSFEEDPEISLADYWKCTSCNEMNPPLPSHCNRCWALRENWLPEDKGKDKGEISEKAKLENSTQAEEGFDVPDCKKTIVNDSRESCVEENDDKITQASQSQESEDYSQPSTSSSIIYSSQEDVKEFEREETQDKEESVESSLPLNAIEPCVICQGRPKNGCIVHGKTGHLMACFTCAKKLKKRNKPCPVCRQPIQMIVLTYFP
IMP-1 inhibitor – IMP-1 metallo-beta-lactamase inhibitors, primary screen, biochemical, epi-absorbance readout, Pseudomonas aeruginosa enzyme | AID 1556, 2009 | metallo-beta-lactamase IMP-1 (Pseudomonas aeruginosa) | inhibition, % at 5.6 µM | hit rate 0.45% among 290,000 | purified IMP-1, nitrocefin hydrolysis, epi-absorbance fluorescence;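 active means inhibition above the mean plus 3 SD of all compounds in the same screening run, cut at about 4.5% in these data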
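System: purified recombinant IMP-1 beta-lactamase. Medium: Zinc- and detergent-supplemented HEPES buffer, pH 7.1. Compound: one 5.6 µM dose […]. Schedule: 15 min preincubation plus 25 min reaction at 25 °C. Technique: Epi-absorbance fluorescence, 480 nm excitation, 530 nm emission.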
VIM-2 inh – VIM-2 metallo-beta-lactamase inhibitors, primary screen, biochemical, epi-absorbance readout, Pseudomonas aeruginosa enzyme | purified VIM-2, nitrocefin hydrolysis, epi-absorbance fluorescence | inhibition, % at 5.6 µM | hit rate 0.89% among 290,000;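 active means inhibition above the mean of all tested compounds plus 3 SD, cutoff set per screening run, cut at about 7.5% in these data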;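 further: red hydrolysis product quenches plate fluorescence so inhibitors raise well fluorescence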
Mdm2 MdmX conf – Mdm2-MdmX complex disruptors, retested hits, confirmation, luminescence, single concentration | shares compounds with Mdm2 MdmX PPI | Mdm2-MdmX binding, luminescent assay | inhibition, % at 8 µM | hit rate 55% among 10,000 | AID 489028, 2010; in the data active means inhibition above about 40%
Full FLuc ctr – full-length luciferase signal inhibition, confirmation, counter-screen for Mdm2/MdmX interaction inhibitor project, cell-based, single concentration, SaOS-2 | hit rate 77% among 6,200 | inhibition, % at 8 µM | shares compounds with Mdm2 MdmX PPI | SaOS-2 full-length luciferase counterscreen, luminescence;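 active means mean inhibition at 8 µM reaching about 37%, which flags the compound as non-specific, limit read from the data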;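 further: p53-null SaOS-2 cells with luciferase driven by a doxycycline-inducible promoter; compound on cells about two nights before reading with doxycycline added after day one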
Numbers stand for hits; 0 = inactive; - = no result given.

SMILES | 697 NFkB inh | Jurkat NFkB inh | aSyn 5UTR inh | Mdm2 MdmX PPI | IMP-1 inhibitor | VIM-2 inh | Mdm2 MdmX conf | Full FLuc ctr
Cc1ccc(OCC(=O)NNc2c3ccccc3nc3ccccc23)cc1 | 0 | 0 | 0 | 56 | 0 | 0 | 0 | -
O=C(O)/C=C/C(=O)Nc1ccc(Oc2ccccc2)cc1 | 0 | 0 | 0 | 0 | 0 | 0 | - | -
CCCCN1C(=O)/C(=C/C=C2\SCCN2C)SC1=S | 0 | 0 | 0 | 0 | 0 | 0 | - | -
COc1ccccc1NC(=O)Cn1nnc(-c2ccccc2NC(=O)c2cnccn2)n1 | 0 | 0 | 0 | 52 | 0 | 0 | 0 | -
Cc1ccc(/C=C2\SC(=S)N(CCC(=O)N3CCOCC3)C2=O)cc1 | 0 | 0 | 0 | 56.8 | 0 | 0 | 0 | -
N#CCc1ccc(NC(=O)c2cc(S(=O)(=O)N3CCOCC3)ccc2Cl)cc1 | 0 | 0 | 0 | 0 | 0 | 0 | - | -
Nc1nc(N)c2cc(Sc3ccc4ccccc4c3)ccc2n1 | 0 | 0 | 96.1 | 100.2 | 0 | 0 | 61.5 | 37.5
CC(=O)O[C@H](CC(=O)O)C[N+](C)(C)C | 0 | 0 | 0 | 0 | - | - | - | -
CCC(C)n1c(=O)c(C(=O)Nc2ccccc2S(N)(=O)=O)c(O)c2ccccc21 (configuration not stated) | 0 | 0 | 0 | 57.1 | 0 | 0 | 55.5 | 0
COc1ccc(C(=O)O/N=C(\N)c2ccc(Cl)cc2)cc1 | 0 | 0 | 0 | 100.0 | 0 | 0 | 0 | 162.9
Cc1ccc(CNC(=O)C2CCC(CNc3nc(=S)[nH]c4ccccc34)CC2)cc1 (configuration not stated) | 0 | 0 | 0 | 0 | 0 | 0 | - | -
COc1ccc(/C=N/Nc2cc(N3CCOCC3)ncn2)c(OC)c1 | 0 | 0 | 0 | 0 | 0 | 0 | - | -
O=[N+]([O-])c1ccc2ncnc(Nc3ccc4c(c3)OCCO4)c2c1 | 0 | 0 | 0 | 56 | 0 | 0 | 58 | 0
CCOc1ccc(S(=O)(=O)N(CC)CC(=O)NC2CCS(=O)(=O)C2)cc1 (configuration not stated) | 0 | 0 | - | 0 | - | - | - | -
Cc1cc(COc2ccccc2OCc2cc(C)no2)on1 | 0 | 0 | 0 | 0 | 0 | 0 | - | -
COc1ccc([N+](=O)[O-])cc1NC(=O)CSCc1ccccc1C | 0 | 0 | 0 | 0 | 0 | 0 | - | -
N=c1sc2ccccc2n1-c1ccccc1 | 0 | 0 | 0 | 79 | 0 | 0 | 62 | 57
OCCN1CCN(C2Cc3cc(Cl)ccc3Sc3ccc(Cl)cc32)CC1 (configuration not stated) (tested in a mixture with another compound) | 0 | 0 | 0 | 59.2 | 0 | 0 | 0 | -
Cc1cccc(NC(=O)c2onc3c2CCCC3)c1C | 0 | 0 | 0 | 0 | 0 | 0 | - | -
CCc1ccc(C(=O)COC(=O)c2cncc(Br)c2)cc1 | 0 | 0 | 0 | 0 | 0 | 0 | - | -
CCOC(=O)/C=c1\s/c(=C\c2ccc(C(=O)OC)cc2)c(=O)n1CC(=O)Nc1ccccc1 | 0 | 0 | 0 | 62.3 | 0 | 0 | 0 | -
COc1ccc(NC(=O)Cn2nnc(-c3ccccc3NC(=O)c3ccco3)n2)cc1 | 0 | 0 | 0 | 55 | 0 | 0 | 56 | 0
O=C(CCNS(=O)(=O)c1ccccc1)NNC(=O)COc1ccccc1F | 0 | 0 | - | 0 | - | - | - | -
O=C1C2CC=CCC2C(=O)N1n1cnnc1 (configuration not stated) | 0 | 0 | 0 | 0 | 0 | 0 | - | -
Cn1c(NCCc2ccccc2)cc(=O)n(C)c1=O | 0 | 0 | 0 | 0 | 0 | 0 | - | -
SMILES | 697 NFkB inh | Jurkat NFkB inh | aSyn 5UTR inh | Mdm2 MdmX PPI | IMP-1 inhibitor | VIM-2 inh | Mdm2 MdmX conf | Full FLuc ctr
COc1ccc(-n2ncc3c(NCc4ccc5c(c4)OCO5)ncnc32)cc1 | 0 | 0 | 0 | 59 | 0 | 0 | 0 | -
N#CC(C#N)=c1ccc2c(c1)N1C3=C(CCCC3)CC3CCCCC31N=2 (configuration not stated) | 0 | 0 | 0 | 67 | 0 | 0 | 46 | 38
O=C(Nc1nnc(-c2ccccc2SCc2ccccc2F)s1)Nc1ccccc1F | 0 | 0 | 0 | 79 | 0 | 0 | 66 | 101
O=c1cc(-c2ccc(O)c(O)c2)oc2c1ccc1ccccc12 | 0 | 0 | - | 0 | - | - | - | -
CCOc1ccc(NC(=O)c2cc(Cl)nc3ccccc23)cc1 | 0 | 0 | 0 | 51 | 0 | 0 | 0 | 62
Cc1cc(S(=O)(=O)/N=C(\N)c2ccc(C(N)=O)cc2)cc(C)c1F | 0 | 0 | 0 | 0 | 0 | 0 | - | -
CCS(=O)(=O)c1ccc(O)c(NC(=O)c2cc(-c3ccccn3)nc3ccccc23)c1 | 0 | 0 | - | 0 | - | - | - | -
Cc1cccc2cc(C#N)c(N3CCC(O)CC3)nc12 | 0 | 0 | 0 | 0 | 0 | 0 | - | -
CC(C)Cc1nc2oc3c(NCC(C)O)ncnc3c2c2c1CCCC2 (configuration not stated) | 0 | 0 | 0 | 0 | 0 | 0 | - | -
Nc1nc(NCC2CCCO2)nc(NCC2CCCO2)c1[N+](=O)[O-] (configuration not stated) | 0 | 0 | 0 | 0 | 0 | 0 | - | -
Cc1nonc1NC(=O)CSc1nc(C23CC4CC(CC(C4)C2)C3)nc2ccccc12 | 0 | 0 | 0 | 52.0 | 0 | 0 | 0 | -
CS(=O)(=O)N(Cc1ccccc1Cl)c1ccc(C(=O)N2CCCC2)cc1 | 0 | 0 | 0 | 0 | 0 | 0 | - | -
N#C/C(=C\C=C\c1ccccc1[N+](=O)[O-])C(=O)NCc1ccccc1 | 0 | 0 | 0 | 96.9 | 0 | 0 | 66.5 | 0
COc1cc2c(=O)n(Cc3ccco3)c(=O)n(CC(=O)c3cccc(Br)c3)c2cc1OC | 0 | 0 | 0 | 50 | 0 | 0 | 0 | -
CC(/C=C\c1ccccc1)=C/C(=O)O | 0 | 0 | 0 | 0 | 0 | 0 | - | -
O=C(c1cc(C(=O)NCCc2ccccc2)c(=O)n(CCc2ccccc2)c1)c1cc(Cl)ccc1O | 0 | 0 | 0 | 74 | 0 | 0 | 54 | 61
O=C(NCc1ccccc1)c1cccc(NC(=O)c2ccco2)c1 | 0 | 0 | 0 | 0 | 0 | 0 | - | -
CCN1CCN(c2ccc(S(=O)(=O)N3CCCCC3)cc2NC(=O)/C=C/c2cc(OC)ccc2OC)CC1 | 0 | 0 | 0 | 100 | 0 | 0 | 45 | 63
CCN(CC)S(=O)(=O)c1ccc(Cl)c(NC(=S)NC(=O)C2CCCC2)c1 | 0 | 0 | - | 50 | - | - | 0 | -
COc1cc2nc(NC(=O)c3ccc(Cl)cc3)sc(=O)c2cc1OC | 0 | 0 | 0 | 69.2 | 0 | 0 | 0 | -
